Source: ChEMBL document CHEMBL1147795, “cis-2,5-dicyanopyrrolidine inhibitors of dipeptidyl peptidase IV: synthesis and in vitro, in vivo, and X-ray crystallographic characterization” (J Med Chem, 2006)
Activity calls are given as the source filed them. No cut-off for these calls is given here.

Assays:
Dipeptidyl peptidase 4 = Dipeptidyl peptidase 4 (Homo sapiens, UniProt P27487); experiment: Inhibition of human recombinant DPP4
[1] = biological target: Dipeptidyl peptidase 4 (Mus musculus) (UniProt P28843); experiment: Lowering of glucose level in diabetic KK/H1J mouse at 3 mg/kg, po; type: functional, organism-based; set-up: dose 3 mg/kg
Sequence of Dipeptidyl peptidase 4 (Mus musculus) (P28843 whole entry, looked up): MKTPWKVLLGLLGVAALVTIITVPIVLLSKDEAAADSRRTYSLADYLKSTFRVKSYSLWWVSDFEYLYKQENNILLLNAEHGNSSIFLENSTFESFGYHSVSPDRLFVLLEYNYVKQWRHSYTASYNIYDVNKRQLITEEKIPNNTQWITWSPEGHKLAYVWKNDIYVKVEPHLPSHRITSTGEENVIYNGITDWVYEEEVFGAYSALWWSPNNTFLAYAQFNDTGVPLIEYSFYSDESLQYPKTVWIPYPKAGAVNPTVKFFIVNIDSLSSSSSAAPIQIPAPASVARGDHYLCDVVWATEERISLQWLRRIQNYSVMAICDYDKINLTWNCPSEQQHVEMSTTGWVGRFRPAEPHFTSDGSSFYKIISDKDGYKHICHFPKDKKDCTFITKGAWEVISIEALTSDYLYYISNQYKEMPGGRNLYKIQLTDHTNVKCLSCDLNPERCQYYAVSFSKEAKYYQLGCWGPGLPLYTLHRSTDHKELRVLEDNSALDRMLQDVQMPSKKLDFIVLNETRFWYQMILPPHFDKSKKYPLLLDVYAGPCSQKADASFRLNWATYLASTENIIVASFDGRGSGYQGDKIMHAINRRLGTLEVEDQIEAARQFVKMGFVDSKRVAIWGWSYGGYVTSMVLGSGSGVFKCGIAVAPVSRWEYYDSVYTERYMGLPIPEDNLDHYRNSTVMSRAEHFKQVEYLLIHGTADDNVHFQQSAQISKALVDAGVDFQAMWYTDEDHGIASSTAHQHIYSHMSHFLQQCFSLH
Procedure, shortened: (§1)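 Diabetic KK/H1J mice fasted overnight, 10 per group, dosed orally in 0.5% methylcellulose. Glucose given orally at t = 15 min; plasma glucose at t = 45 min.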

[2] = Bioavailability in Sprague-Dawley rat; type: ADME, organism-based; details: in vivo
Procedure, shortened: (§2)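 Male Sprague-Dawley rats (200-250 g), jugular vein cannulated. IV bolus 1.0 mg/kg in sterile saline; oral gavage 5.0 mg/kg in 0.5% methylcellulose. Blood sampled 0 to 24 h into lithium heparin, plasma frozen at -70 °C, compound quantified by LC/MS/MS after acetonitrile protein precipitation (standard curve 1.0-2000 ng/mL).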

Rattus norvegicus [3] = species on record: Rattus norvegicus; experiment: Hepatic clearance in Sprague-Dawley rat; type: ADME, organism-based, Liver; details: in vivo; procedure, shortened: as §2
[4] = Half life in Sprague-Dawley rat at 5 mg/kg, po; type: ADME, organism-based; set-up: dose 5 mg/kg, route oral; details: in vivo; procedure, shortened: as §2
[5] = Half life in Sprague-Dawley rat at 1 mg/kg, iv; type: ADME, organism-based; set-up: dose 1 mg/kg, route intravenous; details: in vivo; procedure, shortened: as §2
[6] = Volume of distribution in Sprague-Dawley rat; type: ADME, organism-based; details: in vivo, read-out: Vdss; procedure, shortened: as §2
[7] = biological target: Dipeptidyl peptidase 4 (Mus musculus) (UniProt P28843); experiment: Lowering of glucose level in diabetic KK/H1J mouse at 10 mg/kg, po; type: functional, organism-based; set-up: dose 10 mg/kg; procedure, shortened: as §1
[8] = biological target: Dipeptidyl peptidase 4 (Mus musculus) (UniProt P28843); experiment: Lowering of glucose level in diabetic KK/H1J mouse at 0.3 mg/kg, po; type: functional, organism-based; set-up: dose 0.3 mg/kg
Procedure, shortened: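 Overnight-fasted diabetic KK/H1J mice, 10 per group, given compound orally in 0.5% methylcellulose (0.2 mL per mouse), then an oral glucose challenge at t = 15 min. Retro-orbital bleeds were taken at 0, 15 and 45 min for plasma glucose. […] Scored significant or nonsignificant.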

[9] = biological target: Dipeptidyl peptidase 4 (Mus musculus) (UniProt P28843); experiment: Lowering of glucose level in diabetic KK/H1J mouse at 2.5 mg/kg, po; type: functional, organism-based; set-up: dose 2.5 mg/kg; procedure, shortened: as §1
[10] = biological target: Dipeptidyl peptidase 4 (Mus musculus) (UniProt P28843); experiment: Increase in plasma GLP1 level in KK mouse at 5 mg/kg, po after 2 hrs; type: functional, organism-based; set-up: dose 5 mg/kg
Procedure, shortened: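 Fed KK mice dosed 5 mg kg^-1 orally at t = 0. Blood sampled at intervals over 2 h for plasma GLP-1 and DPP-IV activity.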

[11] = Solubility in unbuffered water; type: physicochemical
Procedure, shortened: (§3)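 Solubility of the mono-hydrochloride salt measured in PBS pH 6.5 and in unbuffered water; final pH of the water solution 2.0.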

[12] = Solubility in phosphate buffered saline at pH 6.5; type: physicochemical; procedure, shortened: as §3
Cynomolgus monkey = experiment: Hepatic clearance in cynomolgus monkey; type: ADME, organism-based, Macaca fascicularis, Liver; details: in vivo
Procedure, shortened: (§4)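 Dog and monkey PK: oral dosing at 1 mg kg^-1 in sterile water, intravenous at 1 mg kg^-1 in sterile saline.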

[13] = Percent of unbound ligand in Beagle dog plasma; type: ADME, cell-free, Canis lupus familiaris
[14] = Half life in Beagle dog at 1 mg/kg, iv; type: ADME, organism-based, Canis lupus familiaris; set-up: dose 1 mg/kg, route intravenous; details: in vivo; procedure, shortened: as §4
[15] = Tmax in Sprague-Dawley rat; type: ADME, organism-based; details: in vivo; procedure, shortened: as §2
Rattus norvegicus [16] = species on record: Rattus norvegicus; experiment: Cmax in Sprague-Dawley rat; type: ADME, organism-based; details: in vivo; procedure, shortened: as §2
Canis familiaris [17] = species on record: Canis familiaris; experiment: Hepatic clearance in Beagle dog; type: ADME, organism-based, Canis lupus familiaris, Liver; details: in vivo; procedure, shortened: as §4
Rattus norvegicus [18] = species on record: Rattus norvegicus; experiment: AUC (0-infinity) in Sprague-Dawley rat; type: ADME, organism-based, Plasma; set-up: time infinity; details: in vivo; procedure, shortened: as §2
Canis familiaris [19] = experiment: Increase in thiocyanate ion in dog plasma at 3 mg/kg, po after 24 hrs; type: ADME, organism-based, Canis lupus familiaris; set-up: dose 3 mg/kg, route oral; details: in vivo
Procedure, shortened: (§5)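 Stored plasma from earlier oral dosing (rat 15 mg kg^-1, dog and monkey 3 mg kg^-1) analysed for thiocyanate through 24 h, compared with the t = 0 sample.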

[20] = Percent of unbound ligand in Sprague-Dawley rat plasma; type: ADME, cell-free
Rattus norvegicus [21] = experiment: Increase in thiocyanate ion in rat plasma at 15 mg/kg, po after 24 hrs; type: ADME, organism-based; set-up: dose 15 mg/kg, route oral; details: in vivo; procedure, shortened: as §5
[22] = Percent of unbound ligand in human plasma; type: ADME
[23] = Volume of distribution in cynomolgus monkey; type: ADME, organism-based, Macaca fascicularis; details: in vivo, read-out: Vdss; procedure, shortened: as §4
[24] = Percent of unbound ligand in cynomolgus monkey plasma; type: ADME, cell-free, Macaca fascicularis
[25] = Tmax in Beagle dog; type: ADME, organism-based, Canis lupus familiaris; details: in vivo; procedure, shortened: as §4
[26] = Tmax in cynomolgus monkey; type: ADME, organism-based, Macaca fascicularis; details: in vivo; procedure, shortened: as §4
[27] = Bioavailability in Beagle dog; type: ADME, organism-based, Canis lupus familiaris; details: in vivo; procedure, shortened: as §4
[28] = Bioavailability in cynomolgus monkey; type: ADME, organism-based, Macaca fascicularis; details: in vivo; procedure, shortened: as §4
[29] = Half life in cynomolgus monkey at 1 mg/kg, iv; type: ADME, organism-based, Macaca fascicularis; set-up: dose 1 mg/kg, route intravenous; details: in vivo; procedure, shortened: as §4
[30] = Half life in cynomolgus monkey at 1 mg/kg, po; type: ADME, organism-based, Macaca fascicularis; set-up: dose 1 mg/kg, route oral; details: in vivo; procedure, shortened: as §4
Rhesus monkey = experiment: Increase in thiocyanate ion in monkey plasma at 3 mg/kg, po after 24 hrs; type: ADME, organism-based; set-up: dose 3 mg/kg, route oral; details: in vivo; procedure, shortened: as §5
[31] = Volume of distribution in Beagle dog; type: ADME, organism-based, Canis lupus familiaris; details: in vivo, read-out: Vdss; procedure, shortened: as §4
[32] = Half life in Beagle dog at 1 mg/kg, po; type: ADME, organism-based, Canis lupus familiaris; set-up: dose 1 mg/kg, route oral; details: in vivo; procedure, shortened: as §4
[33] = biological target: Dipeptidyl peptidase 4 (Mus musculus) (UniProt P28843); experiment: Lowering of glucose level in diabetic KK/H1J mouse at 5 mg/kg, po; type: functional, organism-based; set-up: dose 5 mg/kg; procedure, shortened: as §1

Sequence of Dipeptidyl peptidase 4 (P27487 whole entry): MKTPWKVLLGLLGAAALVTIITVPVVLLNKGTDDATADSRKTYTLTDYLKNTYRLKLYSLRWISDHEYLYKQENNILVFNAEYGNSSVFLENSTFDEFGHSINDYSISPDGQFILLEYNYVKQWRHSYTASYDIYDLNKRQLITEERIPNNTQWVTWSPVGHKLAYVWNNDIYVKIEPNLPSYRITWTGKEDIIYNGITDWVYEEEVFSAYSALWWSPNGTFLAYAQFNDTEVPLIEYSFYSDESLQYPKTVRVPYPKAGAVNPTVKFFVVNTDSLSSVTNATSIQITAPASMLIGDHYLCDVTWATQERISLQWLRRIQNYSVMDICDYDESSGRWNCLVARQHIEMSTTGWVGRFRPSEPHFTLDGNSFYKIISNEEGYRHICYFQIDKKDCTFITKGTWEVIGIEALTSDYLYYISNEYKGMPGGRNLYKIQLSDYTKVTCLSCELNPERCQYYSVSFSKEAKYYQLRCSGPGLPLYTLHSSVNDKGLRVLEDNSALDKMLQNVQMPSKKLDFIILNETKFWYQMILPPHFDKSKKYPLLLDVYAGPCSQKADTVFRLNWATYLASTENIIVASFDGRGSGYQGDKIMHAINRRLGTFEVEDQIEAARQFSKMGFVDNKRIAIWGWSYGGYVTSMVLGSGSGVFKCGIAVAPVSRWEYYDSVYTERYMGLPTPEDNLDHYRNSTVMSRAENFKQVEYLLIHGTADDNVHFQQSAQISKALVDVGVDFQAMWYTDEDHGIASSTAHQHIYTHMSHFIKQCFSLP

Structure (SMILES): N#C[C@@H]1C[C@H](O)CN1C(=O)CNC12CC3CC(CC(C3)C1)C2
- IC50 (Dipeptidyl peptidase 4): > 30 µM

Structure (SMILES): N#C[C@@H]1CC[C@H](C#N)N1C(=O)CNC1(Cc2ccccc2)CCCCC1
- IC50 (Dipeptidyl peptidase 4): > 3 µM

Structure (SMILES): N#C[C@@H]1CC[C@H](C#N)N1C(=O)CNC1(CCO)CCCC1
- IC50 (Dipeptidyl peptidase 4): > 3 µM

Structure (SMILES): CCC(C)(CC)NCC(=O)N1[C@H](C#N)CC[C@@H]1C#N
- IC50 (Dipeptidyl peptidase 4): > 3 µM

Structure (SMILES): C[C@H]1CC[C@@H](C#N)N1C(=O)CNC12CC3CC(CC(C3)C1)C2
- IC50 (Dipeptidyl peptidase 4): > 30 µM

Structure (SMILES): CCC(C)(C)NCC(=O)N1[C@H](C#N)CC[C@@H]1C#N
- IC50 (Dipeptidyl peptidase 4): > 3 µM

Structure (SMILES): N#C[C@@H]1CC[C@H](C#N)N1C(=O)CNC12CC3CC(CC(O)(C3)C1)C2
- Activity [1]: 45%
- bioavailability [2]: 42%
- IC50 (Dipeptidyl peptidase 4): 0.074 µM
- CL (Rattus norvegicus [3]): 130 mL/min/kg
- half-life [4]: 84 min
- half-life [5]: 24 min
- Vd [6]: 2.7 L/kg

Structure (SMILES): CC1(NCC(=O)N2[C@H](C#N)CC[C@@H]2C#N)COC(C)(C)OC1
- IC50 (Dipeptidyl peptidase 4): > 3 µM

Structure (SMILES): COC(=O)C1(NCC(=O)N2[C@H](C#N)CC[C@@H]2C#N)CCCC1
- IC50 (Dipeptidyl peptidase 4): > 3 µM

Structure (SMILES): N#C[C@@H]1CC[C@H](C#N)N1C(=O)CNC1(CCCO)CCCCC1
- IC50 (Dipeptidyl peptidase 4): > 3 µM

Structure (SMILES): CCC(C)(C)C1CCC(C)(NCC(=O)N2[C@H](C#N)CC[C@@H]2C#N)C1 (stereo partly drawn)
- IC50 (Dipeptidyl peptidase 4): > 3 µM

Structure (SMILES): CCCCOCC1(NCC(=O)N2[C@H](C#N)CC[C@@H]2C#N)CCCC1
- IC50 (Dipeptidyl peptidase 4): 0.091 µM
- Activity [7]: 16%

Structure (SMILES): C#CC1(NCC(=O)N2[C@H](C#N)CC[C@@H]2C#N)CCCCC1
- IC50 (Dipeptidyl peptidase 4): > 3 µM

Structure (SMILES): N#C[C@@H]1CC[C@H](C#N)N1C(=O)CNC12CC3CC(CC(C3)C1)C2
- Activity [1]: 55%
- CL (Rattus norvegicus [3]): 80 mL/min/kg
- half-life [5]: 36 min
- Vd [6]: 3.1 L/kg

Structure (SMILES): CC1(C)CCCC1(C)NCC(=O)N1[C@H](C#N)CC[C@@H]1C#N (stereo partly drawn)
- IC50 (Dipeptidyl peptidase 4): > 3 µM

Structure (SMILES): N#C[C@@H]1CC[C@H](c2ccccc2)N1C(=O)CNC1(CO)CCCC1
- IC50 (Dipeptidyl peptidase 4): > 30 µM

Structure (SMILES): N#C[C@@H]1CC[C@H](C#N)N1C(=O)CNC1(CO)CCCC1 [listing 1 of 2 here]
- Activity [8]: 46%
- Activity [9]: 59%
- Activity [10]: Active
- Activity [7]: 67%

Structure (SMILES): N#C[C@@H]1CC[C@H](C#N)N1C(=O)CNC12CC3(F)CC(F)(CC(F)(C3)C1)C2
- IC50 (Dipeptidyl peptidase 4): > 3 µM

Structure (SMILES): CC(C)(C)C(C)(C)NCC(=O)N1[C@H](C#N)CC[C@@H]1C#N
- IC50 (Dipeptidyl peptidase 4): > 3 µM

Structure (SMILES): N[C@H](C(=O)N1CC(F)(F)C(F)(F)C1)C1CCCCC1
- Activity [7]: 57%

Structure (SMILES): C[C@@H]1CC(C)(NCC(=O)N2[C@H](C#N)CC[C@@H]2C#N)C[C@@H]1C (stereo partly drawn)
- IC50 (Dipeptidyl peptidase 4): > 3 µM

Structure (SMILES): COCC1(NCC(=O)N2[C@H](C#N)CC[C@@H]2C#N)CCCC1
- bioavailability [2]: 48%
- IC50 (Dipeptidyl peptidase 4): 0.084 µM
- CL (Rattus norvegicus [3]): 98 mL/min/kg
- half-life [4]: 38.4 min
- half-life [5]: 12 min
- Vd [6]: 1.6 L/kg
- Activity [7]: 74%

Structure (SMILES): Cl.N#C[C@@H]1CC[C@H](C#N)N1C(=O)CNC1(CO)CCCC1
- solubility [11]: 200 mg/mL
- solubility [12]: > 76 mg/mL

Structure (SMILES): CCC1(NCC(=O)N2[C@H](C#N)CC[C@@H]2C#N)CCCCC1
- IC50 (Dipeptidyl peptidase 4): > 3 µM

Structure (SMILES): CNC(=O)C1(NCC(=O)N2[C@H](C#N)CC[C@@H]2C#N)CCCC1
- IC50 (Dipeptidyl peptidase 4): > 3 µM

Structure (SMILES): CC(C)C(C)(C)NCC(=O)N1[C@H](C#N)CC[C@@H]1C#N
- IC50 (Dipeptidyl peptidase 4): > 3 µM

Structure (SMILES): CC1(NCC(=O)N2[C@H](C#N)CC[C@@H]2C#N)CCSC1 (stereo partly drawn)
- IC50 (Dipeptidyl peptidase 4): > 3 µM

Structure (SMILES): N#C[C@@H]1CC[C@H](C#N)N1C(=O)CNC1(CO)CCCC1 [listing 2 of 2 here]
- CL (Cynomolgus monkey): 42 mL/min/kg
- fraction unbound [13]: 1
- half-life [14]: 48 min
- Tmax [15]: ≤ 60 min
- Cmax (Rattus norvegicus [16]): Dose-dependent effect
- bioavailability [2]: 77%
- CL (Rattus norvegicus [3]): 70 mL/min/kg
- CL (Canis familiaris [17]): 22 mL/min/kg
- AUC (Rattus norvegicus [18]): Dose-dependent effect
- half-life [4]: 162 min
- half-life [5]: 18 min
- Activity (Canis familiaris [19]): Not Active
- Vd [6]: 1.4 L/kg
- fraction unbound [20]: 1
- Activity (Rattus norvegicus [21]): Not Active
- fraction unbound [22]: 0.77
- Vd [23]: 1.7 L/kg
- fraction unbound [24]: 0.84
- Tmax [25]: ≤ 60 min
- Tmax [26]: ≤ 60 min
- bioavailability [27]: 93%
- bioavailability [28]: 42%
- half-life [29]: 36 min
- half-life [30]: 144 min
- Activity (Rhesus monkey): Not Active
- Vd [31]: 1.3 L/kg
- half-life [32]: 318 min

Structure (SMILES): CCOCC1(NCC(=O)N2[C@H](C#N)CC[C@@H]2C#N)CCCC1
- IC50 (Dipeptidyl peptidase 4): 0.064 µM
- Activity [7]: 79%

Structure (SMILES): N#C[C@@H]1CC[C@H](C#N)N1C(=O)CNC12CC3CC(CC1C3)C2
- IC50 (Dipeptidyl peptidase 4): 0.072 µM
- Activity [33]: 62%
